Experimental data of several laboratories.
Protocols differ between the studies behind these lines.
Target: Protein kinase C theta type (PRKCQ, Homo sapiens, UniProt Q04759)

| SMILES | effect on | action | technique | concentration | measurement | result |
| --- | --- | --- | --- | --- | --- | --- |
| CC(=O)N1CCC(c2ccc(C(=O)NC(=N)N)cc2C(F)(F)F)CC1 | cell-free assay | – | competition with immobilised ligand | 1 µM | remaining binding | 91% |
| Cc1cc(NC(=O)c2cccc3cc(-c4cccc5[nH]nc(N)c45)ccc23)ccc1F | enzyme activity | inhibitor | – | 0.1 µM | activity vs control | 93% |
| COc1cc2c(Nc3ccc(Br)cc3F)ncnc2cc1OCC1CCN(C)CC1 | cell-free assay | – | – | 0.5 µM | remaining signal | 100% |
| COc1cccc(CNC(=O)c2nc3scc(COCc4ccc(C(=O)O)cc4)c3c(=O)[nH]2)c1 | cell-free assay | – | competition with immobilised ligand | 1 µM | remaining binding | 100% |
| CN(C)C1CCN(CC#Cc2nn(C3CCCC3)c3nc(NCc4ccccc4)ncc23)C1 (stereo not drawn) | enzyme activity | inhibitor | FRET | 1 µM | inhibition | 19% |
| Cn1cncc1C1=CN(c2ncnc3[nH]cnc23)CCS1 | enzyme activity | inhibitor | radiometric | 2 µM | inhibition | 97.9% |
| C=CC(=O)Nc1cc(Nc2nccc(Nc3cc(Cl)c(F)cc3C(C)(C)O)n2)c(OC)cc1N1CC[C@@H](N(C)C)C1 | enzyme activity | inhibitor | – | 1 µM | inhibition | 17% |
| Cc1cnc(NC2CCOCC2)nc1-n1cnc(C(=O)NC(CN)c2cc(F)cc(Cl)c2)c1 (stereo not drawn) | enzyme activity | inhibitor | radiometric | 1 µM | remaining activity | 99% |
| CNCc1ccccc1-c1csc([C@H](C)Nc2nc(C)nc3cc(OC)c(OC)cc23)c1 | cell-free assay | – | competition with immobilised ligand | 1 µM | remaining binding | 100% |
| CCCS(=O)(=O)Nc1ccc(F)c(C(=O)c2c[nH]c3ncc(-c4ccc(Cl)cc4)cc23)c1F | enzyme activity | inhibitor | – | 1 µM | inhibition | < 10% |
| N#CCCc1ccc2c(c1)-c1[nH]c3ccc([N+](=O)[O-])cc3c1CC(=O)N2 | cell-free assay | – | – | 0.5 µM | remaining signal | 111% |
| CCCOc1ccc(OC)c(F)c1C(=O)c1ccc(C(=O)N[C@@H]2CNC[C@H]2NC(=O)c2ccc3[nH]ncc3c2)cc1 | enzyme activity | inhibitor | – | 10 µM | remaining activity | 22% |
| CCOc1cc(-c2nncn2C)ccc1Nc1ncc2cc(C)nc(NCC(C)(C)C)c2n1 | enzyme activity | inhibitor | FRET | 1 µM | inhibition | < 15% |
| Nc1cnc(N2CCc3cc(S(=O)(=O)Nc4c(F)cc(Cl)cc4F)cc(N4CCCC4=O)c32)nc1 | cell-free assay | – | competition with immobilised ligand | 1 µM | remaining binding | 89% |
| CC(C)(C)c1nc(-c2cccc(NS(=O)(=O)c3c(F)cccc3F)c2F)c(-c2ccnc(N)n2)s1 | enzyme activity | inhibitor | radiometric | 1 µM | remaining activity | 120% |
| O=C(O)c1cc(-c2ccc(C3CCNCC3)cc2)c2ccc(-c3ccc(C(F)(F)F)cc3)cc2c1 | cell-free assay | – | competition with immobilised ligand | 1 µM | remaining binding | 100% |
| CNC(=O)c1cc(Oc2ccc(NC(=O)Nc3ccc(Cl)c(C(F)(F)F)c3)cc2)ccn1 | enzyme activity | inhibitor | – | 10 µM | inhibition | -12% |
| O=C(NCc1ncc(C(F)(F)F)cc1Cl)c1ccc2c(c1)C1(CCS(=O)(=O)CC1)[C@H](C1CC1)N2S(=O)(=O)c1ccc(F)cc1 | cell-free assay | – | competition with immobilised ligand | 1 µM | remaining binding | 100% |
| O=C(Nc1cnn(-c2csc(C(=O)NC3COC3)c2)c1)Nc1ccccc1Cl | enzyme activity | inhibitor | – | 5 µM | remaining activity | 114% |
| CC1=C(C#N)[C@@H](c2ccc3[nH]nc(C)c3c2)C(C#N)=C(c2ccc(Cl)cc2)N1 | cell-free assay | – | competition with immobilised ligand | 1 µM | remaining binding | 100% |
| O=C1Nc2ccc(Cl)cc2C1=Cc1cc(Cl)c(O)c(Cl)c1 | cell-free assay | – | – | 0.5 µM | remaining signal | 105% |
